Source: ChEMBL document CHEMBL1140138, “Novel opioid peptide derived antagonists containing (2S)-2-methyl-3-(2,6-dimethyl-4-carbamoylphenyl)propanoic acid [(2S)-Mdcp]” (J Med Chem, 2008)
pIC50, pKi: −log10 of the molar value. Bridge positions count the residues as written; N and C are the ends. Square brackets hold non-standard residues; d marks the D form. Peptide text beside a SMILES is read from it. * marks the point of attachment. Phe(4-NO2) = N[C@@H](Cc1ccc([N+](=O)[O-])cc1)C(=O)O; X1 = Cc1cc(C(N)=O)cc(C)c1C[C@H](C)C(=O)*; Phe(4-F) = N[C@@H](Cc1ccc(F)cc1)C(=O)O; d2Nal = N[C@H](Cc1ccc2ccccc2c1)C(=O)O; Dmt = Cc1cc(O)cc(C)c1C[C@H](N)C(=O)O; dPen = CC(C)(S)[C@@H](N)C(=O)O; Pen = CC(C)(S)[C@H](N)C(=O)O; Sar = CNCC(=O)O

How the values were obtained:
[1] = biological target: Mu-type opioid receptor (Cavia porcellus) (UniProt P97266); assay: (§1) Antagonist activity against mu opioid receptor in guinea pig ileum assessed as effect on TAPP-induced response; type: functional, tissue-based
How it was run: (§2)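 Isolated tissue bioassays: mu and kappa antagonism measured in guinea pig ileum, delta antagonism in mouse vas deferens. Antagonist potency expressed as Ke (nM).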

[2] = biological target: Delta-type opioid receptor (Mus musculus) (UniProt P32300); assay: (§3) Antagonist activity against delta opioid receptor in mouse vas deference assessed as effect on DPDPE-induced response; type: functional; how it was run: as §2
[3] = biological target: Kappa-type opioid receptor (Cavia porcellus) (UniProt P41144); assay: Antagonist activity against kappa opioid receptor in guinea pig ileum assessed as effect on U50488-induced response; type: functional, tissue-based; how it was run: as §2
[4] = biological target: Kappa-type opioid receptor (Cavia porcellus, UniProt P41144); assay: Displacement of [3H]U69593 from kappa opioid receptor in guinea pig brain membrane; type: cell membranes
Mu-type opioid receptor [5] = biological target: Mu-type opioid receptor (Cavia porcellus, UniProt P97266); assay: as §1; type: functional, tissue-based; how it was run: as §2
[6] = biological target: Delta-type opioid receptor (Mus musculus, UniProt P32300); assay: as §3; type: functional; how it was run: as §2
Mu-type opioid receptor [7] = biological target: Mu-type opioid receptor (Rattus norvegicus, UniProt P33535); assay: Displacement of [3H]DAMGO from mu opioid receptor in rat brain membrane; type: cell membranes
How it was run: (§4)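 Opioid receptor binding in rat brain membrane preparations. Affinity expressed as Ki (nM).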

[8] = biological target: Delta-type opioid receptor (Rattus norvegicus, UniProt P33533); assay: Displacement of [3H]DSLET from delta opioid receptor in rat brain membrane; type: cell membranes; how it was run: as §4
Chain of Delta-type opioid receptor (Rattus norvegicus, UniProt P33533) (P33533 whole entry): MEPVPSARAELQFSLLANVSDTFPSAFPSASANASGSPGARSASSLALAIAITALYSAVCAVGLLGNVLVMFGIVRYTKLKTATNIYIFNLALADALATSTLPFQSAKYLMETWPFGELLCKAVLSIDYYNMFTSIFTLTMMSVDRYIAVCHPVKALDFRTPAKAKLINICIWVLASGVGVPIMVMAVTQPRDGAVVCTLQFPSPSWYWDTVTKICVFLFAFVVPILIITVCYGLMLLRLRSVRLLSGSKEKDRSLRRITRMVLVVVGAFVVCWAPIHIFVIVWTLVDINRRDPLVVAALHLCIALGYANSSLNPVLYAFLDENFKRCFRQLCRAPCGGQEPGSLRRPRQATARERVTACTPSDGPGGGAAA

Chain of Delta-type opioid receptor (Mus musculus) (P32300 whole entry): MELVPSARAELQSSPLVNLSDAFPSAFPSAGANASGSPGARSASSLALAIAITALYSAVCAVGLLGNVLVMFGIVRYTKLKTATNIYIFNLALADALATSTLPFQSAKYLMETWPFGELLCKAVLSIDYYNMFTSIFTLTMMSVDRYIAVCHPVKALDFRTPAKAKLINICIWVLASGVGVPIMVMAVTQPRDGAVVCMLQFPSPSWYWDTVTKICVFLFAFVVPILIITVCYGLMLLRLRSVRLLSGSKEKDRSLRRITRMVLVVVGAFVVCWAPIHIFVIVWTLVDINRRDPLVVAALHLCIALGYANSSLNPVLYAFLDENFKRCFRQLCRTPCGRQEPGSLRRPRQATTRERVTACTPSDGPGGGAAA
Chain of Mu-type opioid receptor (Cavia porcellus) (P97266 whole entry): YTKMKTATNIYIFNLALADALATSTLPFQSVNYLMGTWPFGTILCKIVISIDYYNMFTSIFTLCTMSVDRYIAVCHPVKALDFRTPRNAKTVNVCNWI
Chain of Mu-type opioid receptor (Cavia porcellus, UniProt P97266) (P97266 whole entry): as above
Chain of Kappa-type opioid receptor (Cavia porcellus) (P41144 whole entry): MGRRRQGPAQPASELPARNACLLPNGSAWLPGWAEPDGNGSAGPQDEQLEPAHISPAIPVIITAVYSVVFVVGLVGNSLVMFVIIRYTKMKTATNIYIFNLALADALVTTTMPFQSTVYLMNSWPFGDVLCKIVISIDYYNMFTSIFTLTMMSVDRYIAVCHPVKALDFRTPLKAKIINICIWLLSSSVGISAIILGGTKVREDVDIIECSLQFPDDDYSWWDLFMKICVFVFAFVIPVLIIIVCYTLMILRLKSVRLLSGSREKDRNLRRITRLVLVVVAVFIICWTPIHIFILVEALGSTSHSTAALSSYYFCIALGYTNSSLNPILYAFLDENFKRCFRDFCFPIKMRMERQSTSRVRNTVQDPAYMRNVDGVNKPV
Chain of Kappa-type opioid receptor (P41144 whole entry): as above
Chain of Mu-type opioid receptor (Rattus norvegicus, UniProt P33535) (P33535 whole entry): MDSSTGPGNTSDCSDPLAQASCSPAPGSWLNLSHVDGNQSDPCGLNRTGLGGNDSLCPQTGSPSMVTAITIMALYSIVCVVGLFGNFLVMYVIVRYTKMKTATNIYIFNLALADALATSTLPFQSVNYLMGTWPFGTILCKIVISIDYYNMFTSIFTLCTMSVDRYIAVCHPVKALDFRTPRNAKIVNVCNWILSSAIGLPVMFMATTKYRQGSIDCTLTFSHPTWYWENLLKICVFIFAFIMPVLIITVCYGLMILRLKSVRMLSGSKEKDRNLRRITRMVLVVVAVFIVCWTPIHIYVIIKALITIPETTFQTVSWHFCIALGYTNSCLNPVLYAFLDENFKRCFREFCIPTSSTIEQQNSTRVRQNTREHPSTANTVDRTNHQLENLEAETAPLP
Chain of Delta-type opioid receptor (Mus musculus, UniProt P32300) (P32300 whole entry): as the sequence (P32300 whole entry) above

SMILES | Ke [1] [nM] | Ke [2] [nM] | Ke [3] [nM] | pKi [4] | pKi (Mu-type opioid receptor [5]) | other results
Cc1cc(O)cc(C)c1C[C@H](N)C(=O)N(C)CC(=O)N[C@@H](Cc1ccccc1)C(=O)N[C@H](Cc1ccc2ccccc2c1)C(N)=O (H-[Dmt][Sar]F[d2Nal]-NH2) | 2.34 | 305 |  |  |  | 
Cc1cc(O)cc(C)c1C[C@H](C)C(=O)N[C@@H]1CSSC[C@H](C(N)=O)NC(=O)[C@H](Cc2ccc([N+](=O)[O-])cc2)NC(=O)CNC1=O | 1.48 | 3.48 | 6.41 | 7.03 |  | 
Cc1cc(O)cc(C)c1CCC(=O)N[C@@H]1CCCCNC(=O)NC[C@@H](C(N)=O)NC(=O)[C@H](Cc2ccccc2)NC(=O)CNC1=O |  |  |  |  | 7.81 | pKi [6]: 6.56
Cc1cc(C(N)=O)cc(C)c1C[C@H](C)C(=O)N[C@H]1C(=O)NCC(=O)N[C@@H](Cc2ccc(F)cc2)C(=O)N[C@H](C(=O)N[C@@H](Cc2ccccc2)C(=O)O)C(C)(C)SSC1(C)C (X1-[dPen]G[Phe(4-F)][Pen]F-OH; disulfide 1-4) | 1170 | 0.326 | 9980 |  |  | 
Cc1cc(O)cc(C)c1C[C@H](N)C(=O)N1CCC[C@H]1C(=O)N[C@@H](Cc1c[nH]c2ccccc12)C(=O)N[C@H](Cc1ccc2ccccc2c1)C(N)=O [ANTANAL-1] (H-[Dmt]PW[d2Nal]-NH2) |  |  |  |  | 8.62 | 
CC[C@H](C)[C@H](NC(=O)[C@H](CCCNC(=N)N)NC(=O)[C@H](CCCNC(=N)N)NC(=O)[C@H](CC(C)C)NC(=O)[C@H](Cc1ccccc1)NC(=O)CNC(=O)CNC(=O)[C@@H](C)Cc1c(C)cc(C(N)=O)cc1C)C(=O)N[C@@H](CCCNC(=N)N)C(=O)N1CCC[C@H]1C(=O)N[C@@H](CCCCN)C(N)=O | 401 | 843 | 5.96 | 7.59 |  | pKi (Mu-type opioid receptor [7]): 7.53; pKi [8]: 7.57
C[C@@H](O)[C@H](NC(=O)[C@H]1NC(=O)[C@H]([C@@H](C)O)NC(=O)[C@H](CCCN)NC(=O)[C@@H](Cc2c[nH]c3ccccc23)NC(=O)[C@H](Cc2ccc(O)cc2)NC(=O)[C@@H](NC(=O)[C@H](N)Cc2ccccc2)CSSC1(C)C)C(N)=O |  |  |  |  |  | pIC50 (Mu-type opioid receptor [5]): 8.55
Cc1cc(O)cc(C)c1C[C@H](N)C(=O)N1CCC[C@H]1C(=O)N[C@@H](Cc1ccccc1)C(=O)N[C@H](Cc1ccc2ccccc2c1)C(N)=O [ANTANAL-2] (H-[Dmt]PF[d2Nal]-NH2) |  |  |  |  | 8.82 | 
Cc1cc(C(N)=O)cc(C)c1C[C@H](C)C(=O)N[C@@H]1CSSC[C@H](C(N)=O)NC(=O)[C@H](Cc2ccc([N+](=O)[O-])cc2)NC(=O)CNC1=O (X1-[dC]G[Phe(4-NO2)][dC]-NH2; disulfide 1-4) | 1.24 | 9.78 | 18.9 |  |  | 
Cc1cc(O)cc(C)c1C[C@H](C)C(=O)N[C@H]1C(=O)NCC(=O)N[C@@H](Cc2ccc(F)cc2)C(=O)N[C@H](C(=O)N[C@@H](Cc2ccccc2)C(=O)O)C(C)(C)SSC1(C)C | 668 | 0.785 | 4370 | 5.43 |  | pKi (Mu-type opioid receptor [7]): 6.39; pKi [8]: 8.63
